From ChEMBL document CHEMBL4325886, “Synthesis and SAR studies of novel benzodiazepinedione-based inhibitors of Clostridium difficile (C. difficile) toxin B (TcdB)” (Bioorg Med Chem Lett, 2018)

How the values were obtained:
Toxin B [1] = biological target: T1, Toxin B (Clostridioides difficile, UniProt P18177); assay: Inhibition of Clostridium difficile toxin B […] CHO cells assessed as reduction in caspase 3/7 activation pre-incubated for 1 hr before TcdB addition by luminescence based assay; type: cell-based
[2] = Elimination half life in hamster at 10 mg/kg, po; type: ADME, organism-based; conditions: cricetinae, in vivo, read-out: beta t1/2 (converted)
[3] = Cmax in CD-1 mouse at 10 mg/kg, po; type: ADME, organism-based; parameters: dose 10 mg/kg, route oral; conditions: in vivo
Method in brief: (§1)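 CD-1 mice, single dose. The i.v. dose was 1 mg/kg in 40% PEG400/5% ethanol/55% water (v/v/v). The p.o. dose was 10 mg/kg in 20% PEG400/80% (0.5% (w/v) CMC with 0.25% (v/v) Tween 80) (v/v). Plasma samples were analysed to derive Cl, T1/2, Vz, AUC0-inf, Cmax, Tmax and oral bioavailability F.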

[4] = Clearance in CD-1 mouse at 1 mg/kg, iv; type: ADME, organism-based; conditions: in vivo; method in brief: as §1
[5] = AUC (0 to infinity) in CD-1 mouse at 1 mg/kg, iv; type: ADME, organism-based; parameters: dose 1 mg/kg, time infinity, route intravenous; conditions: in vivo; method in brief: as §1
[6] = Cmax in CD-1 mouse at 1 mg/kg, iv; type: ADME, organism-based; parameters: dose 1 mg/kg, route intravenous; conditions: in vivo; method in brief: as §1
[7] = AUC (0 to infinity) in CD-1 mouse at 10 mg/kg, po; type: ADME, organism-based; parameters: dose 10 mg/kg, time infinity, route oral; conditions: in vivo; method in brief: as §1
Toxin A = Toxin A (Clostridioides difficile, UniProt P16154); assay: Inhibition of Clostridium difficile toxin A […] CHO cells assessed as reduction in caspase 3/7 activation pre-incubated for 1 hr before TcdA addition by luminescence based assay; type: cell-based
[8] = Elimination half life in CD-1 mouse at 1 mg/kg, iv; type: ADME, organism-based; conditions: in vivo, read-out: beta t1/2 (converted); method in brief: as §1
[9] = AUC(infinity) in hamster at 10 mg/kg, po; type: ADME, organism-based; parameters: dose 10 mg/kg, time infinity, route oral; conditions: cricetinae, in vivo
[10] = Metabolic stability in human liver microsomes assessed as parent compound remaining after 15 mins; type: ADME, Microsome; conditions: read-out: Stability
[11] = Tmax in CD-1 mouse at 10 mg/kg, po; type: ADME, organism-based; conditions: in vivo; method in brief: as §1
[12] = Oral bioavailability in CD-1 mouse at 10 mg/kg; type: ADME, organism-based; conditions: in vivo; method in brief: as §1
[13] = Tmax in hamster at 10 mg/kg, po; type: ADME, organism-based; conditions: cricetinae, in vivo
[14] = Apparent volume of distribution during terminal phase in CD-1 mouse at 1 mg/kg, iv; type: ADME, organism-based; conditions: in vivo; method in brief: as §1
Toxin B [15] = biological target: T1, Toxin B; assay: Inhibition of C-terminal 6-His tagged recombinant Clostridium difficile toxin B glucosyltransferase domain assessed as reduction in UDP-glucose hydrolysis activity using UDP-glucose substrate and ADP Alexa633 tracer incubated for 3 hrs by fluorescence polarization assay
[16] = Cmax in hamster at 10 mg/kg, po; type: ADME, organism-based; parameters: dose 10 mg/kg, route oral; conditions: cricetinae, in vivo
[17] = Apparent oral clearance in hamster at 10 mg/kg, po; type: ADME, organism-based; conditions: cricetinae, in vivo
[18] = Metabolic stability in mouse liver microsomes assessed as parent compound remaining after 15 mins; type: ADME, Microsome; conditions: read-out: Stability
Clostridioides difficile [19] = assay: Antibacterial activity against Clostridium difficile infected hamster assessed as host survival at 50 mg/kg, po bid treated for 7 days (reference value: 2.3 days); type: functional
Clostridioides difficile [20] = assay: Antibacterial activity against Clostridium difficile infected hamster assessed as host survival at 5 mg/kg, po bid treated for 7 days (reference value: 2.3 days); type: functional
[21] = Metabolic stability in mouse plasma assessed as parent compound remaining after 2 hrs; type: ADME, cell-free; conditions: 2 h
Method in brief: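 Compound incubated in mouse plasma for 2 h. Parent compound remaining was measured, and the carboxylic acid hydrolysis product was also monitored.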

T1 sequence (P18177 whole entry): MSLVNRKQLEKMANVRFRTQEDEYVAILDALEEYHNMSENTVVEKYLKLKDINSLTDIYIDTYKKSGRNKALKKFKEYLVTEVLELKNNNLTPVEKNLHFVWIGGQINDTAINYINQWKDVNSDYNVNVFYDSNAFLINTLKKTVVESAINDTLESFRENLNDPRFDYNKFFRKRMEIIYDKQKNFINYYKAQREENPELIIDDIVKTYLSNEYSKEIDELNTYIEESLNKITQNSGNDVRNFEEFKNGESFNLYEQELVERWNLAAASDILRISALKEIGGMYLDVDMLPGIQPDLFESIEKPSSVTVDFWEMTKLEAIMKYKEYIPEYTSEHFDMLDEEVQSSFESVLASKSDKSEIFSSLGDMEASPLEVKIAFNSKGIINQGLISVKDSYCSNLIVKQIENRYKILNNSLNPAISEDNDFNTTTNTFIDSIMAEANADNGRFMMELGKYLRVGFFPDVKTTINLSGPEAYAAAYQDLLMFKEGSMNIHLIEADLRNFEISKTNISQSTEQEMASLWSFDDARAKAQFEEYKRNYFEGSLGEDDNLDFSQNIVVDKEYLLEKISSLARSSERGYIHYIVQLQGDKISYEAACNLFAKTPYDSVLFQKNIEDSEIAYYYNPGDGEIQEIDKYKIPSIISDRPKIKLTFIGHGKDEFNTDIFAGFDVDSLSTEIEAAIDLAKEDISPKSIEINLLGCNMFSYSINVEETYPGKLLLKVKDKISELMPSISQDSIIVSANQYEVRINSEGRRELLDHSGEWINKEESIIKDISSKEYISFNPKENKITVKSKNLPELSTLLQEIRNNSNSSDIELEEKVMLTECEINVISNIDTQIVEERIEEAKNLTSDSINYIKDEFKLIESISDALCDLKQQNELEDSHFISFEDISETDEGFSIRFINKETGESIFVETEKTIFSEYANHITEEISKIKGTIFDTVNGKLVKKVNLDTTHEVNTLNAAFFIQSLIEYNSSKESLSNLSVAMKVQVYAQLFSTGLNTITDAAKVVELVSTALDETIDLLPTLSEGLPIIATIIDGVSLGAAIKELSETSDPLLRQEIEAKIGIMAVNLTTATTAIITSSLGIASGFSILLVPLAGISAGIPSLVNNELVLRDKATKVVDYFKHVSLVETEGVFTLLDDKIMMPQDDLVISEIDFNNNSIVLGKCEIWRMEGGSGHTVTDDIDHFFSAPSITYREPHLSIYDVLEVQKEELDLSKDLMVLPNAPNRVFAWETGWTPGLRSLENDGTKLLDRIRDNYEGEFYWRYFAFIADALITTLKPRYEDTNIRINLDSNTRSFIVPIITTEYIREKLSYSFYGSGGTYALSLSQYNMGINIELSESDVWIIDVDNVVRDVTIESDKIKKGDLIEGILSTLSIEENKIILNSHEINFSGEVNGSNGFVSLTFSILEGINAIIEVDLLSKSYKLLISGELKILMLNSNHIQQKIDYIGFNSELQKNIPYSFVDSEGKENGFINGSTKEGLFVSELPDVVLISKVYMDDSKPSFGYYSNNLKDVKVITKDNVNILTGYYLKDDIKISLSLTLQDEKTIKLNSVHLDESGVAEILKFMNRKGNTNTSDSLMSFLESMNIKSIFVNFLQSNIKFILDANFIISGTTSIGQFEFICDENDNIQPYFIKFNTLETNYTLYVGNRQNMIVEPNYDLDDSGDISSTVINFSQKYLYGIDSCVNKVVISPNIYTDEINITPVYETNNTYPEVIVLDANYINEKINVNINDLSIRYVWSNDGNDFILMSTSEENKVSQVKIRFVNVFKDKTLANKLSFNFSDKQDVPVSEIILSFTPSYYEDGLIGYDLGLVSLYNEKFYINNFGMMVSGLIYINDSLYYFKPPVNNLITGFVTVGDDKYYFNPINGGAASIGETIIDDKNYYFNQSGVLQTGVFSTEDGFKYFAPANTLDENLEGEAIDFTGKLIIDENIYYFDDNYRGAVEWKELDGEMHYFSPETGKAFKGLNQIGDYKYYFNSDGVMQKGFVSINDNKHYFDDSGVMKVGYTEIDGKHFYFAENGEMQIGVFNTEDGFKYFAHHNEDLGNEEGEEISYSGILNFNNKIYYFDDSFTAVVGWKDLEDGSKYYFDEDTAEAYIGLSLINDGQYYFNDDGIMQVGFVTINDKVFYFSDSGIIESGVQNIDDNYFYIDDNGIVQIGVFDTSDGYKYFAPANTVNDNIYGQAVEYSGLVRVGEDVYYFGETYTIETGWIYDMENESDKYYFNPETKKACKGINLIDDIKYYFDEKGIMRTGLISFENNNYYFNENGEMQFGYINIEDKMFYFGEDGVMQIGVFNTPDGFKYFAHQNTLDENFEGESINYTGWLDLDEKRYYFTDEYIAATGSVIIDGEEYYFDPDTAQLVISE
Chain of Toxin A (P16154 whole entry): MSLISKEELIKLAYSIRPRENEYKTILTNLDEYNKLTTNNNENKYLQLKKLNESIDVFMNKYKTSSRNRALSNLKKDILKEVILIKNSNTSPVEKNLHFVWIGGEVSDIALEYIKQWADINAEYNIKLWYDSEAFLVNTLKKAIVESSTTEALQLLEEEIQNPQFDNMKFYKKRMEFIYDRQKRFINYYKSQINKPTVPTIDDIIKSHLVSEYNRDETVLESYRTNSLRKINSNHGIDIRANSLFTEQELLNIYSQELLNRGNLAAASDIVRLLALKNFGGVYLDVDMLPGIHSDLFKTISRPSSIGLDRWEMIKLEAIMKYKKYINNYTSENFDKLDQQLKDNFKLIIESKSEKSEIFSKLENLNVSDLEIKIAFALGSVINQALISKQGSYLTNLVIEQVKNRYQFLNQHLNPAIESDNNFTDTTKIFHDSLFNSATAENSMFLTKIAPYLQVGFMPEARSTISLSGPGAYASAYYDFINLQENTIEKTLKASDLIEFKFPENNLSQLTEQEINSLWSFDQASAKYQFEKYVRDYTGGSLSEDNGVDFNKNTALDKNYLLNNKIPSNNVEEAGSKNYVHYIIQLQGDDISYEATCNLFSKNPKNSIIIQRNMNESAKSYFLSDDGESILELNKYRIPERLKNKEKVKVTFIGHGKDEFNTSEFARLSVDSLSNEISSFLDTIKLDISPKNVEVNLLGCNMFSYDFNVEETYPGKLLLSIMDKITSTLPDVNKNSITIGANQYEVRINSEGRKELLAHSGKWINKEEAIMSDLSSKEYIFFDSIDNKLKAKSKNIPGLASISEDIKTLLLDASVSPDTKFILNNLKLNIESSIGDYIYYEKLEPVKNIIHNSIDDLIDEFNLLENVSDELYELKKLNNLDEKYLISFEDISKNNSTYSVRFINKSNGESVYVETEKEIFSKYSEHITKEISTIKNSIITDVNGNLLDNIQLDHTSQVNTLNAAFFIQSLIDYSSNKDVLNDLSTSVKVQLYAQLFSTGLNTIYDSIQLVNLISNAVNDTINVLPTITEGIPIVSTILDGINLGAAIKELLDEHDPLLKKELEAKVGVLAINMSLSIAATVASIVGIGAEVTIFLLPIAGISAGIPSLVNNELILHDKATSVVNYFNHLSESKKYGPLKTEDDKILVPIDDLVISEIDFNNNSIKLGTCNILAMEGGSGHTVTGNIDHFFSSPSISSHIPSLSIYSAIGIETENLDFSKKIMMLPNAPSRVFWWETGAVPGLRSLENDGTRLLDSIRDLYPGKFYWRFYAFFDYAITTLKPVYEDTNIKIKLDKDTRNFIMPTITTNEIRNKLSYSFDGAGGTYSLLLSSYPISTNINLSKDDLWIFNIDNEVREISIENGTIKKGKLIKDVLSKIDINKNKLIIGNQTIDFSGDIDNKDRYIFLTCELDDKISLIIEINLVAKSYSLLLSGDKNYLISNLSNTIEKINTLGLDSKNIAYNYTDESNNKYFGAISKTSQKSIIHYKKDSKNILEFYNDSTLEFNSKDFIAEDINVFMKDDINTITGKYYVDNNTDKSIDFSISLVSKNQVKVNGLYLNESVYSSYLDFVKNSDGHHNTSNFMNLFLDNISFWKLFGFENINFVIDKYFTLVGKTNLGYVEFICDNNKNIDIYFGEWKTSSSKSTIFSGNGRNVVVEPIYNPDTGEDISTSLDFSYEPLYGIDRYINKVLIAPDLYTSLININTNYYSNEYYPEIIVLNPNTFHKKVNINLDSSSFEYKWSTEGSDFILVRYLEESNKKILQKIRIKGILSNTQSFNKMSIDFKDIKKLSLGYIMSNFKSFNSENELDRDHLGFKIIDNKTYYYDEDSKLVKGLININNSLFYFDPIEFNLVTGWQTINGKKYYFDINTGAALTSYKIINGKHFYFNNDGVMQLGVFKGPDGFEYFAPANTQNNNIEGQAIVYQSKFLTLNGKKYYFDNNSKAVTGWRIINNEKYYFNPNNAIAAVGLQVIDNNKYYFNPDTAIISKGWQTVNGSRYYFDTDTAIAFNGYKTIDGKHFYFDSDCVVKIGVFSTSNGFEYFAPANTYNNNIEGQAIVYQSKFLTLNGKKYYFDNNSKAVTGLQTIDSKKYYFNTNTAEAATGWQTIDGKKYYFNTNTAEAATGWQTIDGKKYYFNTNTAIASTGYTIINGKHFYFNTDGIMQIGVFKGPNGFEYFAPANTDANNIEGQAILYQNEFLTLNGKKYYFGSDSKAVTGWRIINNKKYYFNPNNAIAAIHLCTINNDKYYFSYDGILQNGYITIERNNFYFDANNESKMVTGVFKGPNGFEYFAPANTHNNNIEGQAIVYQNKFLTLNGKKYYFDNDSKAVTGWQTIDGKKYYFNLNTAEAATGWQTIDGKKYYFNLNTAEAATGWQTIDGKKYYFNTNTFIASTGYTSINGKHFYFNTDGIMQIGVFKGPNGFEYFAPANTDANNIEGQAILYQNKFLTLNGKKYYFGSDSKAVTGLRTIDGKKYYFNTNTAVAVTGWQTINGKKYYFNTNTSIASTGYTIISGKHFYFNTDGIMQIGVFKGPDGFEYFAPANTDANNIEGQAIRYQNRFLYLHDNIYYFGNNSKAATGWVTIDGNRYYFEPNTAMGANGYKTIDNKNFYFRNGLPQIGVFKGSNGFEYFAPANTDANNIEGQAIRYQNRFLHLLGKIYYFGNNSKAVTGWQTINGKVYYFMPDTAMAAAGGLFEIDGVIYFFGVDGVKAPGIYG

SMILES | IC50 (Toxin B [1]) [nM] | IC50 (Toxin A) [nM] | remaining at 0.25 h [10] [%] | IC50 (Toxin B [15]) [nM] | remaining at 0.25 h [18] [%] | further results
O=C(Nc1ccc(C(F)(F)F)cn1)c1ccc(CN2C(=O)c3ccc(Cl)cc3NC(=O)[C@H]2Cc2ccccn2)cc1Cl | 250 | 6300 | 94 | 18 | 92 | half-life [2]: 10 h; Cmax [3]: 1530 ng/mL; clearance [4]: 28 mL/min/kg; AUC(0-inf) [5]: 592 ng·h/mL; Cmax [6]: 312 ng/mL; AUC(0-inf) [7]: 9420 ng·h/mL; half-life [8]: 2.6 h; AUC(0-inf) [9]: 21500 ng·h/mL; Tmax [11]: 0.25 h; F [12]: 159%; Tmax [13]: 0.25 h; Vz/F [14]: 6.2 L/kg; Cmax [16]: 2750 ng/mL; CL/F [17]: 7.8 mL/min/kg; MST (Clostridioides difficile [19]): 12.3 days
Cc1ccc(C(=O)c2ccc(CN3C(=O)c4ccc(Cl)cc4NC(=O)[C@H]3Cc3ccccn3)cc2)nc1 | 5900 | 23000 | 57 | 38 | 68 | –
Cn1cnc(C(=O)c2ccc(CN3C(=O)c4ccc(Cl)cc4NC(=O)[C@H]3Cc3ccccn3)cc2)c1 | > 100000 | > 100000 | 44 | 230 | 16 | –
O=C(c1ccc(CN2C(=O)c3ccc(Cl)cc3NC(=O)[C@H]2Cc2ccccn2)cc1)c1c[nH]c2cccnc12 | 1800 | 18000 | 87 | 2 | 93 | –
COc1ccc(NC(=O)c2ccc(CN3C(=O)c4ccc(Cl)cc4NC(=O)[C@H]3Cc3ccccn3)cc2OC)nc1 | 130 | 1100 | 78 | 5 | 71 | –
O=C(O)c1c(Cl)cc(CN2C(=O)c3ccc(Cl)cc3NC(=O)[C@H]2Cc2ccccn2)cc1Cl | – | – | – | 7400 | – | –
CN[C@H](CC(C)C)C(=O)N[C@H]1C(=O)N[C@@H](CC(N)=O)C(=O)N[C@H]2C(=O)N[C@H]3C(=O)N[C@H](C(=O)N[C@H](C(=O)O)c4cc(O)cc(O)c4-c4cc3ccc4O)[C@H](O)c3ccc(c(Cl)c3)Oc3cc2cc(c3O[C@@H]2O[C@H](CO)[C@@H](O)[C@H](O)[C@H]2O[C@H]2C[C@](C)(N)[C@H](O)[C@H](C)O2)Oc2ccc(cc2Cl)[C@H]1O [VANCOMYCIN] | – | – | – | – | – | MST (Clostridioides difficile [20]): 12 days
O=C(c1ccc(CN2C(=O)c3ccc(Cl)cc3NC(=O)[C@H]2Cc2ccccn2)cc1)c1cccn2ccnc12 | 660 | 8100 | 44 | 8 | 27 | –
O=C(O)c1ccc(CN2C(=O)c3ccc(Cl)cc3NC(=O)[C@H]2Cc2ccccn2)cc1 | – | – | – | 180 | – | –
Cc1cnc(NC(=O)c2ccc(CN3C(=O)c4ccc(Cl)cc4NC(=O)[C@H]3Cc3ccccn3)cc2Cl)cn1 | 220 | 2100 | 81 | 9 | 79 | –
Cc1ccc(NC(=O)c2ccc(CN3C(=O)c4ccc(Cl)cc4NC(=O)[C@H]3Cc3ccccn3)cc2C)nc1 | 61 | 860 | 61 | 7 | 31 | –
COc1cnc(NC(=O)c2ccc(CN3C(=O)c4ccc(Cl)cc4NC(=O)[C@H]3Cc3ccccn3)cc2)nc1 | 3 | – | – | – | – | Stability [21]: Unstable
Cc1cc(CN2C(=O)c3ccc(Cl)cc3NC(=O)[C@H]2Cc2ccccn2)ccc1C(=O)Nc1ccc(C(F)(F)F)cn1 | 170 | 2400 | 100 | 20 | 99 | –
N#Cc1ccc(NC(=O)c2ccc(CN3C(=O)c4ccc(Cl)cc4NC(=O)[C@H]3Cc3ccccn3)cc2Cl)nc1 | 52 | – | 90 | 8 | 84 | –
Cn1ccnc1C(=O)c1ccc(CN2C(=O)c3ccc(Cl)cc3NC(=O)[C@H]2Cc2ccccn2)cc1 | > 100000 | > 100000 | 49 | 190 | 33 | –
COc1ccc(NC(=O)c2ccc(CN3C(=O)c4ccc(Cl)cc4NC(=O)[C@H]3Cc3ccccn3)cc2C)nc1 | 71 | 480 | 68 | 10 | 51 | –
COc1cc(CN2C(=O)c3ccc(Cl)cc3NC(=O)[C@H]2Cc2ccccn2)ccc1C(=O)Nc1ccc(F)cn1 | 1100 | 17000 | 94 | 14 | 67 | –
O=C(O)c1ccc(CN2C(=O)c3ccc(Cl)cc3NC(=O)[C@H]2Cc2ccccn2)cc1Cl | – | – | – | 480 | – | –
